Test results from ChEMBL document CHEMBL2086358, “Discovery of structurally-diverse inhibitor scaffolds by high-throughput screening of a fragment library with dimethylarginine dimethylaminohydrolase” (Bioorg Med Chem, 2012).
pIC50, pKi: −log10 of the molar value. The source made the active and inactive calls. The rule behind the calls is not given here.

Columns and labels:
[1] = target: T1, N(G),N(G)-dimethylarginine dimethylaminohydrolase 1 (Homo sapiens, UniProt O94760); assay: Competitive inhibition of human recombinant His6-tagged DDAH1 expressed in Escherichia coli BL21(DE3) using Nomega,Nomega-dimethyl-L-arginine as substrate after 80 mins by double-reciprocal plot analysis
[2] = target: T1, N(G),N(G)-dimethylarginine dimethylaminohydrolase 1; assay: Inhibition of human recombinant His6-tagged DDAH1 expressed in Escherichia coli BL21(DE3) using Nomega,Nomega-dimethyl-L-arginine as substrate after 80 mins by colorimetric ureido derivitization assay
[3] = target: T1, N(G),N(G)-dimethylarginine dimethylaminohydrolase 1; assay: Reversible inhibition of human recombinant His6-tagged DDAH1 expressed in Escherichia coli BL21(DE3) using 1 mM Nomega,Nomega-dimethyl-L-arginine as substrate incubated up to 120 mins prior to substrate addition measured after 120 mins by colorimetric ureido derivitization assay
Summary of the method: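 Human DDAH-1 (30 μM) incubated at room temperature with compound (0–2 mM) in Na2HPO4 100 mM, NaCl 100 mM, EDTA 2 mM, Tween-20 0.02%, pH 7.25, with or without reduced glutathione (2 mM). After 0–120 min, diluted 40-fold into ADMA (1 mM) in the same buffer. Incubated a further 120 min, quenched with HCl (300 mM final), and L-citrulline read colorimetrically.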

[4] = target: T1, N(G),N(G)-dimethylarginine dimethylaminohydrolase 1; assay: (§1) Inhibition of human recombinant His6-tagged DDAH1 expressed in Escherichia coli BL21(DE3) using Nomega,Nomega-dimethyl-L-arginine as substrate at 400 uM after 1 to 2 hrs by colorimetric ureido derivitization assay
Summary of the method: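 Rapid-onset secondary assay. Compound (400 μM) mixed with ADMA (300 μM, 2.5-fold over KM) in Reaction Buffer (Na2HPO4 172 mM, KCl 172 mM, Tween-20 0.02%, EDTA 2 mM, pH 7.3). Started with human DDAH-1 (1 μM final), run 1–2 h, quenched with HCl (1 M final). Ureido product read colorimetrically; ≥20% inhibition counted as a hit.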

[5] = target: T1, N(G),N(G)-dimethylarginine dimethylaminohydrolase 1; assay: as §1, with “uM incubated for 10 to 20 mins prior to substrate addition measured” for “uM”, “assay in presence of 2 mM reduced glutathione” for “assay”
Summary of the method: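 Compound (400 μM) preincubated 10–20 min at room temperature with human DDAH-1 (1 μM) and reduced glutathione (2 mM) in Reaction Buffer, pH 7.3. ADMA (300 μM) then added; 1–2 h at room temperature, HCl quench (1 M final), colorimetric ureido derivatization. Inhibition compared against assays without glutathione.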

Pseudomonas aeruginosa [6] = assay: Inhibition of Pseudomonas aeruginosa His6-tagged DDAH expressed in Escherichia coli BL21(DE3) using S-methyl-Lthiocitrulline as substrate at 100 uM measured every 20 secs for 10 mins
[7] = target: T1, N(G),N(G)-dimethylarginine dimethylaminohydrolase 1; assay: Inhibition of human recombinant His6-tagged DDAH1 expressed in Escherichia coli BL21(DE3) using S-methyl-L-thiocitrulline as substrate at 100 uM by CPM-based fluorescence spectrophotometry
Summary of the method: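 Primary HTS run in duplicate. Compound at 100 μM with human DDAH-1 (20 nM), S-methyl-L-thiocitrulline (0.4 μM) and CPM (3.5 μM) in K2HPO4 172 mM, KCl 172 mM, EDTA 2 mM, Tween-20 0.02%, DMSO 1%, pH 7.3. Enzyme–compound preincubation 10 min.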

Pseudomonas aeruginosa [8] = assay: Inhibition of Pseudomonas aeruginosa His6-tagged DDAH expressed in Escherichia coli BL21(DE3) using S-methyl-Lthiocitrulline as substrate up to 1 mM measured every 20 secs for 10 mins by fluorescence spectrophotometry
Pseudomonas aeruginosa [9] = assay: Ratio of Kinact to KI for Pseudomonas aeruginosa His6-tagged DDAH expressed in Escherichia coli BL21(DE3) using S-methyl-Lthiocitrulline as substrate up to 1 mM measured every 20 secs for 10 mins by fluorescence spectrophotometry
[10] = target: T1, N(G),N(G)-dimethylarginine dimethylaminohydrolase 1; assay: Inhibition of human recombinant His6-tagged DDAH1 expressed in Escherichia coli BL21(DE3) using Nomega,Nomega-dimethyl-L-arginine as substrate at 400 uM by colorimetric ureido derivitization assay; settings: TDE = time-dependent effect

T1 sequence (O94760 whole entry): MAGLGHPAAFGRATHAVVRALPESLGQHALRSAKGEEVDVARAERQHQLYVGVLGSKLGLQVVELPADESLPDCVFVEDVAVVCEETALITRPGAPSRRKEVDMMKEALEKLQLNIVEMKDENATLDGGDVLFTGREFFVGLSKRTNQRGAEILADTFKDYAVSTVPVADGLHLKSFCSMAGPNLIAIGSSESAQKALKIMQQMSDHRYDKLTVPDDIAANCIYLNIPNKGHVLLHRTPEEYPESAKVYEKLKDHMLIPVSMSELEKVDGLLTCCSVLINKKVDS

Row | pKi [1] | pIC50 [2] | inhibition [3] | inhibition [4] [%] | inhibition [5] [%] | inhibition (Pseudomonas aeruginosa [6]) [%] | inhibition [7] [%] | inhibition (Pseudomonas aeruginosa [8]) | Ratio (Pseudomonas aeruginosa [9]) [M⁻¹ s⁻¹] | inhibition [10] | Structure (SMILES)
1 | 3.10 | 2.85 | Active | 36 | 25 | 1 | 4 | inactive |  |  | CCc1nc2ccccc2[nH]1
2 |  |  |  | 56 | 46 | 50 | 17 |  | 0.65 | tde | OCc1cc(Cl)ccn1
3 |  |  |  | 74 | 95 | 89 | 55 |  | 4.8 | tde | Cc1cc(Br)ccn1
4 | 2.77 | 2.57 | Active | 21 | 23 |  |  |  |  |  | NCCSc1nc2ccccc2o1
